# Measurements reported in ChEMBL document CHEMBL5230171, “Expanding the structure-activity relationships of alkynyl diphenylurea scaffold as promising antibacterial agents” (RSC Med Chem, 2023).
# Activity calls are given as the source filed them.
# Tests used:
# Staphylococcus aureus [1] = assay: Antibacterial activity against methicillin resistant Staphylococcus aureus 123 assessed as inhibition of bacterial growth incubated for 18 to 20 hrs by CLSI protocol based broth microdilution method; assay type: functional; conditions: time 18-20 hrs
# How it was run: (§1)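 Broth microdilution against staphylococcal clinical isolates. Each strain was prepared as a 0.5 McFarland suspension and diluted in cation-adjusted Mueller Hinton broth to ~5 × 10^5 CFU mL−1. Serial dilutions of test agents in DMSO stock were incubated with the bacteria, and the MIC was recorded.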
# Staphylococcus aureus [2] = assay: Antibacterial activity against methicillin resistant Staphylococcus aureus 384 assessed as inhibition of bacterial growth incubated for 18 to 20 hrs by CLSI protocol based broth microdilution method; assay type: functional; conditions: time 18-20 hrs; how it was run: as §1
# Staphylococcus aureus [3] = assay: Antibacterial activity against methicillin resistant Staphylococcus aureus 119 assessed as inhibition of bacterial growth incubated for 18 to 20 hrs by CLSI protocol based broth microdilution method; assay type: functional; conditions: time 18-20 hrs; how it was run: as §1
# Staphylococcus aureus [4] = assay: Antibacterial activity against methicillin resistant Staphylococcus aureus 385 assessed as inhibition of bacterial growth incubated for 18 to 20 hrs by CLSI protocol based broth microdilution method; assay type: functional; conditions: time 18-20 hrs; how it was run: as §1
# Staphylococcus aureus [5] = assay: Antibacterial activity against methicillin resistant Staphylococcus aureus 386 assessed as inhibition of bacterial growth incubated for 18 to 20 hrs by CLSI protocol based broth microdilution method; assay type: functional; conditions: time 18-20 hrs; how it was run: as §1
# Staphylococcus aureus [6] = assay: Antibacterial activity against vancomycin resistant Staphylococcus aureus 12 assessed as inhibition of bacterial growth incubated for 18 to 20 hrs by CLSI protocol based broth microdilution method; assay type: functional; conditions: time 18-20 hrs; how it was run: as §1
# Staphylococcus aureus [7] = assay: Antibacterial activity against methicillin sensitive Staphylococcus aureus 107 assessed as inhibition of bacterial growth incubated for 18 to 20 hrs by CLSI protocol based broth microdilution method; assay type: functional; conditions: time 18-20 hrs; how it was run: as §1
# Staphylococcus aureus [8] = assay: Antibacterial activity against methicillin sensitive Staphylococcus aureus 6538 assessed as inhibition of bacterial growth incubated for 18 to 20 hrs by CLSI protocol based broth microdilution method; assay type: functional; conditions: time 18-20 hrs; how it was run: as §1
# Streptococcus pneumoniae = assay: Antibacterial activity against Streptococcus pneumoniae 700677 assessed as inhibition of bacterial growth incubated for 18 to 20 hrs by CLSI protocol based broth microdilution method; assay type: functional; conditions: time 18-20 hrs
# How it was run: (§2)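 Streptococci were diluted from a 0.5 McFarland suspension in cation-adjusted Mueller Hinton broth with 5% lysed horse blood. They were incubated with serial dilutions of test agent in broth microdilution, and the MIC was recorded.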
# Streptococcus pyogenes = assay: Antibacterial activity against Streptococcus pyogenes MGAS 9882 assessed as inhibition of bacterial growth incubated for 18 to 20 hrs by CLSI protocol based broth microdilution method; assay type: functional; conditions: time 18-20 hrs; how it was run: as §2
# Enterococcus faecalis = assay: Antibacterial activity against Enterococcus faecalis 51299 assessed as inhibition of bacterial growth incubated for 18 to 20 hrs by CLSI protocol based broth microdilution method; assay type: functional; conditions: time 18-20 hrs
# How it was run: (§3)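 Enterococci and L. monocytogenes were diluted from a 0.5 McFarland suspension in TSB. They were incubated with serial dilutions of test agent in broth microdilution, and the MIC was recorded.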
# Listeria monocytogenes = assay: Antibacterial activity against Listeria monocytogenes 19111 assessed as inhibition of bacterial growth incubated for 18 to 20 hrs by CLSI protocol based broth microdilution method; assay type: functional; conditions: time 18-20 hrs; how it was run: as §3
# Staphylococcus aureus [9] = assay: Antibacterial activity against methicillin resistant Staphylococcus aureus 123 assessed as inhibition of bacterial growth at 0.5 ug/ml incubated for 18 to 20 hrs by CLSI protocol based broth microdilution method; assay type: functional, organism-based; conditions: dose 0.5 µg/ml, time 18-20 hrs
# Staphylococcus aureus [10] = assay: Antibacterial activity against methicillin resistant Staphylococcus aureus 384 assessed as inhibition of bacterial growth at 0.5 ug/ml incubated for 18 to 20 hrs by CLSI protocol based broth microdilution method; assay type: functional, organism-based; conditions: dose 0.5 µg/ml, time 18-20 hrs
# Staphylococcus aureus [11] = assay: Antibacterial activity against methicillin resistant Staphylococcus aureus 119 assessed as inhibition of bacterial growth at 0.5 ug/ml incubated for 18 to 20 hrs by CLSI protocol based broth microdilution method; assay type: functional, organism-based; conditions: dose 0.5 µg/ml, time 18-20 hrs
# Staphylococcus aureus [12] = assay: Antibacterial activity against methicillin resistant Staphylococcus aureus 385 assessed as inhibition of bacterial growth at 0.5 ug/ml incubated for 18 to 20 hrs by CLSI protocol based broth microdilution method; assay type: functional, organism-based; conditions: dose 0.5 µg/ml, time 18-20 hrs
# Staphylococcus aureus [13] = assay: Antibacterial activity against methicillin resistant Staphylococcus aureus 386 assessed as inhibition of bacterial growth at 0.5 ug/ml incubated for 18 to 20 hrs by CLSI protocol based broth microdilution method; assay type: functional, organism-based; conditions: dose 0.5 µg/ml, time 18-20 hrs
# Staphylococcus aureus [14] = assay: Antibacterial activity against vancomycin resistant Staphylococcus aureus 10 assessed as inhibition of bacterial growth at 0.5 ug/ml incubated for 18 to 20 hrs by CLSI protocol based broth microdilution method; assay type: functional, organism-based; conditions: dose 0.5 µg/ml, time 18-20 hrs
# Staphylococcus aureus [15] = assay: Antibacterial activity against vancomycin resistant Staphylococcus aureus 12 assessed as inhibition of bacterial growth at 0.5 ug/ml incubated for 18 to 20 hrs by CLSI protocol based broth microdilution method; assay type: functional, organism-based; conditions: dose 0.5 µg/ml, time 18-20 hrs
# Staphylococcus aureus [16] = assay: Antibacterial activity against vancomycin resistant Staphylococcus aureus 9 assessed as inhibition of bacterial growth at 0.5 ug/ml incubated for 18 to 20 hrs by CLSI protocol based broth microdilution method; assay type: functional, organism-based; conditions: dose 0.5 µg/ml, time 18-20 hrs
# Staphylococcus aureus [17] = assay: Antibacterial activity against methicillin sensitive Staphylococcus aureus 107 assessed as inhibition of bacterial growth at 0.5 ug/ml incubated for 18 to 20 hrs by CLSI protocol based broth microdilution method; assay type: functional, organism-based; conditions: dose 0.5 µg/ml, time 18-20 hrs
# How it was run: (§4)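 Staphylococcal and E. coli strains were diluted from a 0.5 McFarland suspension in cation-adjusted Mueller Hinton broth to ~5 × 10^5 CFU mL−1. They were incubated with serial dilutions of test agent in broth microdilution, and the MIC was recorded.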
# Staphylococcus aureus [18] = assay: Antibacterial activity against methicillin sensitive Staphylococcus aureus 6538 assessed as inhibition of bacterial growth at 0.5 ug/ml incubated for 18 to 20 hrs by CLSI protocol based broth microdilution method; assay type: functional, organism-based; conditions: dose 0.5 µg/ml, time 18-20 hrs; how it was run: as §4
# Vero = assay: Cytotoxicity against African green monkey Vero cells assessed as reduction in cell viability at 64 ug/ml incubated for 24 hrs by MTS assay; assay type: toxicity, cell-based; conditions: chlorocebus sabaeus, dose 64 µg/ml
# How it was run: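 Vero or HaCaT cells were exposed to 32, 64 and 128 μg mL−1 compound in triplicate for 24 h at 37 °C, 5% CO2, with a DMSO control. MTS was then added for 4 h and OD490 read. Analysis used two-way ANOVA with Dunnett's post hoc test (p < 0.05).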
# Staphylococcus aureus [19] = assay: Induction of drug resistance in methicillin resistant Staphylococcus aureus NRS384 USA300 assessed as fold change in MIC measured from passage 5 to 14 by broth microdilution method; assay type: functional
# How it was run: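 Multi-step resistance in MRSA USA300 over 14 consecutive passages, with rifampicin as the control antibiotic. The MIC was determined by broth microdilution at each passage. Resistance was defined as a greater than four-fold rise over the initial MIC.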
# Staphylococcus aureus [20] = assay: (§5) Antibacterial activity against methicillin resistant Staphylococcus aureus NRS384 USA300 infected in Balb/c mouse model of skin infection assessed as reduction in inflammation administered topically twice daily for three consecutive days from day 4 to 6 and measured 24 hrs post last dose; assay type: functional, organism-based; conditions: route top, time 4.0 day
# How it was run: (§6)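 Mice were anesthetized with 2,2,2-tribromoethanol and injected subcutaneously with 100 μL containing 2 × 10^9 CFU MRSA USA300 in 0.5% HPMC in saline. Topical treatment used a petroleum jelly vehicle, with a fusidic acid positive control. Lesions were photographed 24 h after the last dose. A ~1.5 cm2 skin patch (homogenized in 1 mL saline) and the spleen (in 0.5 mL) were serially diluted and plated on MSA at 37 °C overnight for CFU.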
# Staphylococcus aureus [21] = assay: as §5, with “bacterial burden in skin lesions” for “inflammation”; assay type: functional; conditions: route top; time 4 day; how it was run: as §6
compound,measurement,setting,value
C/C(=N\NC(=N)N)c1ccc(NC(=O)Nc2ccc(C#Cc3ccccc3)cc2)cc1,MIC,Staphylococcus aureus [1],0.5 µg/mL
same,MIC,Staphylococcus aureus [2],0.5 µg/mL
same,MIC,Staphylococcus aureus [3],0.5 µg/mL
same,MIC,Staphylococcus aureus [4],0.5 µg/mL
same,MIC,Staphylococcus aureus [5],0.5 µg/mL
same,MIC,Staphylococcus aureus [6],0.5 µg/mL
same,MIC,Staphylococcus aureus [7],0.5 µg/mL
same,MIC,Staphylococcus aureus [8],0.5 µg/mL
same,MIC,Streptococcus pneumoniae,0.5 µg/mL
same,MIC,Streptococcus pyogenes,0.5 µg/mL
same,MIC,Enterococcus faecalis,0.5 µg/mL
same,MIC,Listeria monocytogenes,0.5 µg/mL
same,Activity,Staphylococcus aureus [9],Active
same,Activity,Staphylococcus aureus [10],Active
same,Activity,Staphylococcus aureus [11],Active
same,Activity,Staphylococcus aureus [12],Active
same,Activity,Staphylococcus aureus [13],Active
same,Activity,Staphylococcus aureus [14],Active
same,Activity,Staphylococcus aureus [15],Active
same,Activity,Staphylococcus aureus [16],Active
same,Activity,Staphylococcus aureus [17],Active
same,Activity,Staphylococcus aureus [18],Active
same,Activity,Vero,Non-Toxic
same,fold change (FC),Staphylococcus aureus [19],1
same,Activity,Staphylococcus aureus [20],Active
same,Activity,Staphylococcus aureus [21],0.5 log10CFU/ml
